High-throughput results (PubChem)
Scp-1 inhibitor: inhibitors of human Scp-1 phosphatase | Recombinant Scp1, phosphopeptide, malachite green phosphate absorbance | 0.88% of 340,000 active | Q9GZU7 | inhibition, % at 20 µM;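 active = inhibition above about 50% at 20 µM, limit read from the data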;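 also: plate controls were DMSO wells with enzyme for no effect and wells lacking enzyme for full effect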
Target sequence (Q9GZU7 76-261 limits assumed): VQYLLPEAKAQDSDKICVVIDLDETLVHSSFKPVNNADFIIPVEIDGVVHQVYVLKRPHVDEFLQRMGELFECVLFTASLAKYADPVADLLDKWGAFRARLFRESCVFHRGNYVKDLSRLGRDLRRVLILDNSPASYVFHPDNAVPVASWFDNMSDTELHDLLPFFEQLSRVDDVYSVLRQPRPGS
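Material: truncated SCP-1 phosphatase (76-261aa) / Buffer or medium: 50 mM Tris acetate pH 5.5, 0.005% Tween-20, 10 mM MgCl2 / Compound dosing: one concentration, 20 µM, with 1.0% DMSO / Incubation: 45 min room-temperature reaction, 5 min colour, 30 min stabiliser / Detection: colorimetric free-phosphate detection, absorbance 630 nm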
CFTR F508del cor: CFTR F508del correction in bronchial cells | CFBE cells, YFP halide quenching; stimulated with forskolin plus potentiator P3; % fluorescence drop versus neutral controls | activity (quench increase), % at 7.58 µM | 0.36% of 350,000 active | AID 720511;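 active = mean added fluorescence quench of at least 8% versus neutral control, with both replicates also reaching 8%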;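 also: cells transiently co-express mutant CFTR-F508del with the halide-sensitive YFP; corrector assay measuring rescue of mutant channel to the surface after 24 h compound exposure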
STEP inh: inhibitors of human striatal-enriched phosphatase STEP. P54829. inhibition, % at 20 µM. recombinant STEP, OMFP fluorogenic substrate, fluorescence. 0.25% of 360,000 active. AID 588621;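 active = inhibition at 20 µM, scaled per plate between control wells, above about 37%, limit read from the data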;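 also: 0% = DMSO with enzyme and substrate and 100% = substrate only without enzyme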
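Test system: STEP tyrosine phosphatase / Reagent: OMFP at 25 µM / Doses: 20 µM, 1% DMSO / Read-out: percent inhibition scaled to no-enzyme and uninhibited-enzyme controls, plate-pattern corrected / Detection: FITC-channel fluorescence of OMFP product / Medium: Bis-Tris buffer pH 6.0, 2.5 mM DTT, 0.005% Tween 20 / Schedule: 20 min at room temperature, dark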
SUMO1-SIM PPI: alters human SUMO1 binding to SIM partners; SUMO1 binding to a labelled peptide, TR-FRET, 1 h; P63165; 0.33% of 360,000 active; inhibition, % at 20 µM; in the data active = inhibition above about 37%
Target sequence (P63165 whole entry, looked up): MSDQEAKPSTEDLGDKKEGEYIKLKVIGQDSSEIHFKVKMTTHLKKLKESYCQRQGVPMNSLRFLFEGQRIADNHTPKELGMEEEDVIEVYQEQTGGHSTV
DNMT1 inh: blocks human DNA methyltransferase DNMT1; P26358; DNMT1 molecular beacon, Hinp1I cleavage, fluorescence; inhibition (reported as % activation of signal), % at 10 µM; 0.83% of 360,000 active; AID 588458; in the data active = inhibition above about 50%
LMPTP inh: blocks human LMPTP phosphatase | inhibition, % at 20 µM | P24666 | AID 651560 | 0.22% of 360,000 active | recombinant LMPTP-A, OMFP fluorogenic substrate, fluorescence intensity;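 active = compounds that cut the enzyme signal by at least half of the control window in the single-dose screen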;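 also: plate controls were DMSO wells with enzyme plus substrate for no effect and substrate without enzyme for full effect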
Target sequence (P24666 whole entry, looked up): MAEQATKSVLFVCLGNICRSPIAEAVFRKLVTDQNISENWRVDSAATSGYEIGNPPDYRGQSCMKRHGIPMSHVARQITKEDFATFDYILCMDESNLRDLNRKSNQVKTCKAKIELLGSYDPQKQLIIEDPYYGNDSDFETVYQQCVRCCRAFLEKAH
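Assay system: LMPTP-A phosphatase enzyme | Input: 0.625 nM enzyme | Also added: Fluorogenic phosphatase substrate OMFP at 400 µM final | Compound dosing: One test concentration per compound, 20 µM, with 3% DMSO overall | Schedule: 50 min enzyme reaction at room temperature, protected from light | Signal: Fluorescence intensity | Benchmarks: no-enzyme and uninhibited controls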
DNMT1 interf DR: beacon fluorescence artifact, dose response counter-screen. shares compounds with DNMT1 inh. AID 602382. 200 tested, under 10 active. IC50, µM. molecular beacon fluorescence, spectral interference counter-screen; call rule not given here
DNMT1 confirm: confirmation of human DNMT1 inhibitors. shares compounds with DNMT1 inh. 8% of 2,300 active. inhibition, % at 10 µM. DNMT1 molecular beacon HinP1I cleavage, fluorescence;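 active = average inhibition of at least 30% in the single-concentration confirmation test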
DNMT1 interf: beacon fluorescence artifact counter-screen; shares compounds with DNMT1 inh; DNMT1 molecular beacon spectral interference counterscreen, fluorescence 485/520; activation (fluorescence interference), % at 10 µM; 1% of 2,300 active;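 active = activation of at least 30% at 10 µM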;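 also: DNMT1 catalytic domain with a HinP1I cleavage step and a FAM/dabcyl DNA beacon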
* hit, by the source's call. Rows were chosen to be rich in hits. Some 1.6% of all compounds tested hit in one or more screens of this group.

`CCCCn1c(NS(=O)(=O)c2ccc(C)cc2)c(S(=O)(=O)c2ccccc2)c2nc3ccccc3nc21` gave Scp-1 inhibitor -17, STEP inh 3, SUMO1-SIM PPI 50*, DNMT1 inh 55*, LMPTP inh 25, DNMT1 confirm 2 and DNMT1 interf -6.
Screening CCC(=O)Nc1c(C#N)c2nc3ccccc3nc2n1-c1ccccc1C returned Scp-1 inhibitor -5, STEP inh 2, SUMO1-SIM PPI -17, DNMT1 inh -20 and LMPTP inh 0.
Screening O=C(O)C(c1ccccc1)N1C(=O)/C(=C\c2ccc(-c3ccccc3Cl)o2)SC1=S (stereo not drawn) returned Scp-1 inhibitor 35, CFTR F508del cor 2, STEP inh 45*, SUMO1-SIM PPI 92*, DNMT1 inh 98*, LMPTP inh 77*, DNMT1 interf DR 34*, DNMT1 confirm 69* and DNMT1 interf 0.
`CC(C(=O)NCCC1=CCCCC1)c1ccc([N+](=O)[O-])cc1` (stereo not drawn) gave Scp-1 inhibitor -10, STEP inh 0, SUMO1-SIM PPI -13, DNMT1 inh 2 and LMPTP inh -1.
For CN1CCN(C(=O)C[C@@H]2CC[C@H]3[C@@H](COC[C@H](O)CN3Cc3ccc(Oc4ccccc4)cc3)O2)CC1 the results were CFTR F508del cor -2.
For CC1(C)C2CC[C@]3(C)C(CC=C4[C@@H]5C[C@@](C)(CO)[C@@H](O)C[C@]5(C(=O)O)CC[C@]43C)[C@@]2(C)CC[C@@H]1O (stereo partly drawn) the results were Scp-1 inhibitor 10, STEP inh -1, SUMO1-SIM PPI 0, DNMT1 inh -2 and LMPTP inh 1.
For CC(C)C(=O)Nc1ccc2c(c1)C(=O)N(C)[C@@H]1CC[C@H](CC(=O)N[C@@H](C)c3ccccc3)O[C@H]1CO2 the results were CFTR F508del cor -2.
`CCOCc1nnc(NC(=O)c2ccco2)s1` gave Scp-1 inhibitor -6, STEP inh 1, SUMO1-SIM PPI 0, DNMT1 inh 2 and LMPTP inh -3.
`O=C(/C=C/c1ccc(Cl)cc1Cl)N1CCN(c2ccccc2[N+](=O)[O-])CC1` gave Scp-1 inhibitor -14, CFTR F508del cor -2, STEP inh 4, SUMO1-SIM PPI 0, DNMT1 inh 92*, LMPTP inh 7, DNMT1 confirm 1 and DNMT1 interf -2.
For COc1ccc2c(c1OC)C(=O)N1c3ccccc3N=C(c3ccc([N+](=O)[O-])cc3)CC21 (stereo not drawn) the results were Scp-1 inhibitor -4, STEP inh 0, SUMO1-SIM PPI -25, DNMT1 inh 62*, LMPTP inh 0, DNMT1 confirm 0 and DNMT1 interf -2.
Screening COc1ccc(-c2nn(-c3ccccc3)cc2/C=C2/SC(=S)N(CCC(=O)O)C2=O)cc1 returned Scp-1 inhibitor 85*, CFTR F508del cor 0, STEP inh 18, SUMO1-SIM PPI 11, DNMT1 inh 75*, LMPTP inh 0, DNMT1 interf DR >99, DNMT1 confirm 89* and DNMT1 interf -6.
For CN(C)CC#Cc1ccc([C@H]2[C@H]3CN(C(=O)Nc4cc(F)ccc4F)CCCCN3[C@H]2CO)cc1 the results were CFTR F508del cor -3.
`Nc1c(N(CCC2=CCCCC2)C(=O)COc2ccc([N+](=O)[O-])cc2)c(=O)[nH]c(=O)n1Cc1ccccc1` gave Scp-1 inhibitor -4, CFTR F508del cor 4, STEP inh 1, SUMO1-SIM PPI -2, DNMT1 inh 58*, LMPTP inh -3, DNMT1 confirm 0 and DNMT1 interf 4.
For COc1ccc(Cl)cc1-c1cc(C(=O)NCc2cccc(C(F)(F)F)c2)[nH]n1 the results were CFTR F508del cor 0, STEP inh -2, SUMO1-SIM PPI 2, DNMT1 inh 58*, LMPTP inh 3, DNMT1 confirm 1 and DNMT1 interf 1.
